Measured values from article PMC12102734 (Protein Science : A Publication of the Protein Society, 2025).
mca = not defined here

What was measured:
Sm20S β2 subunit [1] = molecular target: T1, Sm20S β2 subunit (Schistosoma mansoni, UniProt G4VSW3); assay: Inhibition of single-step enriched Sm20S, mca-FnKRR-K; format: biochemical
T1 sequence (G4VSW3 39-281): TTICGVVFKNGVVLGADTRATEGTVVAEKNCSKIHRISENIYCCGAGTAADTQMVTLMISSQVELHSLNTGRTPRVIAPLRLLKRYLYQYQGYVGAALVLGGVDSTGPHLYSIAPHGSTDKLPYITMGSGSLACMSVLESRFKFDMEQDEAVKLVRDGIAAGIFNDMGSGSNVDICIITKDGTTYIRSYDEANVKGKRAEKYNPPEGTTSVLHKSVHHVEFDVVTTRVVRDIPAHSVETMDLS
Summary of the method: (§1)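 Single-step enriched Sm20S: S. mansoni extract precipitated with ammonium sulfate (30% then 60% saturation, 60 min each on ice), resuspended in 100 mM Tris-HCl pH 7.5, 100 μM E-64, and concentrated on a 100 kDa filter. Assay buffer contained pepstatin, E-64 and AEBSF. Extract was incubated with test compound 1 h at RT, and cleavage of internally quenched mca/K(dnp) substrates was read at 24°C (ex/em 320/400 nm). Technical triplicates, curve fitting.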

Sm20S β2 subunit [2] = molecular target: T1, Sm20S β2 subunit; assay: Concentration-response assay, purified Sm20S, Boc-LRR-amc substrate; format: biochemical; conditions: for inhibition at 0.5 µM: 2 h, read-out: reduction of β2 activity (Boc-LRR-amc)
Summary of the method: (§2)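 Sm20S purified from adult worm homogenate by 30%/60% ammonium sulfate precipitation, gel filtration and DEAE anion exchange. Test compound was 3-fold serially diluted in DMSO, then diluted 250-fold into 20 mM Tris-HCl pH 7.5, 0.02% SDS with 20 nM enzyme. After 15 min preincubation, an equal volume of 20 μM substrate was added: Z-LLE-amc (β1), Boc-LRR-amc (β2) or Suc-LLVY-amc (β5). Read at RT for 2 h every 2 min. Max velocity over eight reads, normalized to 0.1% DMSO control, four-parameter logistic fit.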

[3] = test system: 20S proteasome β5 subunit (single-step enriched extracts); assay: Proteasome inhibition in three Schistosoma species, β5 substrate Ac-FNKL-amc; format: biochemical, S. mansoni, S. haematobium, S. japonicum; conditions: for inhibition of β5 activity, three Schistosoma species: extracts pre-incubated 1 h with 500 nM inhibitor; for reduction of β5 activity, across three Schistosoma species: 250 nM inhibitor
Summary of the method: (§3)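 Extracts of S. mansoni, S. haematobium and S. japonicum adults were enriched by 30%/60% ammonium sulfate precipitation. Extracts (S. haematobium 0.625 μg/μL; others 1.25 μg/μL) were preincubated 1 h with 500 nM test compound (one also at 250 nM) or 0.125% DMSO. An equal volume of substrate was then added: 20 μM β1 or β2 mca/K(dnp) substrate, or 40 μM β5 Ac-FNKL-amc. Read at 24°C, triplicate wells.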

[4] = test system: 20S proteasome β1 subunit (single-step enriched extracts); assay: Proteasome inhibition in three Schistosoma species, β1 substrate mca-VDQMDGW-K; format: biochemical, S. mansoni, S. haematobium, S. japonicum
Summary of the method: as §3

Sm20S β5 subunit = molecular target: T2, Sm20S β5 subunit (Schistosoma mansoni, UniProt A0A5K4F079); assay: Concentration-response assay, purified Sm20S, Suc-LLVY-amc substrate; format: biochemical; conditions: 500 nM inhibitor
T2 sequence (A0A5K4F079 63-264): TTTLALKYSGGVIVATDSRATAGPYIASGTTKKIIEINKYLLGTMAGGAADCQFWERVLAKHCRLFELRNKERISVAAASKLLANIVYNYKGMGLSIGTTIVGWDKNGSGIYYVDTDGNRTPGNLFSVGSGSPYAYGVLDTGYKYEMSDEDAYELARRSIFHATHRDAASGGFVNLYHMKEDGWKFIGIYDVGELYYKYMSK
Summary of the method: as §2

Sm20S β1 subunit [5] = molecular target: T3, Sm20S β1 subunit (Schistosoma mansoni, UniProt G4V926); assay: Inhibition of purified Sm20S, caspase-3 substrate mca-VDQMDGW-K; format: biochemical; conditions: 100 nM inhibitor, 10 μM substrate
T3 sequence (G4V926 1-225): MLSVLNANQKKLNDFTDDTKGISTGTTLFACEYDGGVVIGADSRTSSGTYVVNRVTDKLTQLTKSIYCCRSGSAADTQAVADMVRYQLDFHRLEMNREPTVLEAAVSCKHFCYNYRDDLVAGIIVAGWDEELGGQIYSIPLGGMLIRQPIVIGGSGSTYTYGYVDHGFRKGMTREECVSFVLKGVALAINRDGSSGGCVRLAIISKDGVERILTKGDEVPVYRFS

Sm20S β1 subunit [6] = molecular target: T3, Sm20S β1 subunit; assay: Concentration-response assay, purified Sm20S, Z-LLE-amc substrate; format: biochemical
Summary of the method: as §2

[7] = test system: 20S proteasome β2 subunit (single-step enriched extracts); assay: Proteasome inhibition in three Schistosoma species, β2 substrate mca-FnKRR-K; format: biochemical, S. mansoni, S. haematobium, S. japonicum; conditions: extracts pre-incubated 1 h with 500 nM inhibitor
Summary of the method: as §3

Sm20S β1 subunit [8] = molecular target: T3, Sm20S β1 subunit; assay: Inhibition of single-step enriched Sm20S, mca-VDQMDGW-K; format: biochemical
Summary of the method: as §1

Sm20S = format: biochemical, Schistosoma mansoni; conditions: purified Sm20S
Summary of the method: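 Purified Sm20S at 10 nM was given 2-fold serial dilutions of each substrate and fluorescence was read at 24°C. Ex/em was 360/460 nm for amc and 320/400 nm for mca substrates. Ranges were 2–500 μM for the β1 pair and 6.25–500 μM for the β2 pair. Relative activity was normalized to the rate at 500 μM (β1 pair), 500 μM Boc-LRR-amc vs 31.25 μM mca-FnKRR-K(dnp) (β2), and 100 μM (β5 pair). Technical triplicates.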

Compound: CC(C)C[C@H](NC(=O)[C@H](Cc1ccccc1)NC(=O)c1cnccn1)B(O)O [BTZ, bortezomib]
- inhibition of β2 activity with new substrate mca-FnKRR-K(dnp) (Sm20S β2 subunit [1]; 10 μM inhibitor): did not inhibit
- reduction of β2 activity (Sm20S β2 subunit [1]; up to 5 μM inhibitor): No reduction
- inhibition of β2 activity with old substrate Boc-LRR-amc (Sm20S β2 subunit [2]; 10 μM inhibitor): completely inhibited
- inhibition at 0.5 µM (Sm20S β2 subunit [2]): ~35%
- inhibition of β5 activity, three Schistosoma species [3]: preferentially inhibited
- inhibition of β1 activity, three Schistosoma species ([4]; extracts pre-incubated 1 h with 500 nM inhibitor): preferentially inhibited
- inhibition of β5 activity (Suc-LLVY-amc) (Sm20S β5 subunit): strongly inhibited
- inhibition of mca-VDQMD*GW-K(dnp) hydrolysis by Sm20S (Sm20S β1 subunit [5]): inhibited
- reduction of β1 activity (Z-LLE-amc) (Sm20S β1 subunit [6]; 500 nM inhibitor, purified Sm20S): strongly inhibited

Compound: CC(C)C[C@H](NC(=O)[C@H](CCc1ccccc1)NC(=O)CN1CCOCC1)C(=O)N[C@@H](Cc1ccccc1)C(=O)N[C@@H](CC(C)C)C(=O)[C@@]1(C)CO1 [CFZ, carfilzomib]
- inhibition at 0.5 µM (Sm20S β2 subunit [2]): ~40%
- inhibition of β5 activity, three Schistosoma species [3]: inhibited β5 and β2 more than β1
- inhibition of β2 activity, three Schistosoma species [7]: inhibited β5 and β2 more than β1
- inhibition of β5 activity (Suc-LLVY-amc) (Sm20S β5 subunit): strongly inhibited
- inhibition of β1 activity with new substrate mca-VDQMDGW-K(dnp) (Sm20S β1 subunit [8]; 10 μM inhibitor, single-step enriched Sm20S): only partially inhibitory
- inhibition at 5 µM (Sm20S β1 subunit [8]; read-out: inhibition of β1 subunit): 15%
- inhibition of β1 activity with old substrate Z-LLE-amc (Sm20S β1 subunit [6]; 10 μM inhibitor): fully inhibited
- inhibition at 0.5 µM (Sm20S β1 subunit [6]; 2 h, read-out: reduction of β1 activity (Z-LLE-amc)): ~40%

Compound: CCCCCC(=O)N[C@@H](Cc1c[nH]c2ccccc12)C(=O)N[C@@H](Cc1c[nH]c2ccccc12)C(=O)N[C@@H](Cc1ccccc1)C(=O)[C@@]1(C)CO1 [CP‐17]
- reduction of β5 activity, across three Schistosoma species [3]: > 90%
- reduction in β1 activity, across three Schistosoma species ([4]; 250 nM inhibitor): little inhibition

Compound: C[C@@]12OC(=O)[C@]1([C@@H](O)[C@@H]1C=CCCC1)NC(=O)[C@@H]2CCCl [MZB, marizomib]
- reduction of β5 activity, across three Schistosoma species [3]: complete inactivation

Compound: Ac‐FNKL‐amc
- cleavage rate relative to Suc-LLVY-amc (Sm20S; both substrates at 25 μM, β5): ~ 4 fold
- substrate concentration at which cleavage is maximal (Sm20S; β5 substrate): 25 µM

Compound: Boc‐LRR‐amc
- cleavage by Sm20S over substrate concentration range (Sm20S; 6.25-500 μM substrate, β2): steadily increased across the entire concentration range

Compound: mca‐VDQMDGW‐K(dnp)‐NH2 (mca-VDQMDGW-{K(dnp)-NH2}; reading uncertain; also: printed as mca‐VDQMDGW‐K(dnp)‐NH2)
- cleavage efficiency relative to LLE-amc (Sm20S; between 16 and 250 μM substrate, β1): ~ 2 fold
